Results taken from PubChem BioAssay.
Results filed as inconclusive are left out.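 Rule for the calls, unless noted: active = RAM network inhibition above 8.4% in each of two replicates, 3 SD over the compound average; inconclusive = above 8.4% inhibition in only one replicate; inactive = 8.4% inhibition or less in each replicate.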

Key:
[1] = OD615 S. cerevisiae growth inhibition, permissive medium, pilot counter-assay, permissive growth control for S. cerevisiae lifespan shortening project (AID 705;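 active = growth inhibition above 25% in both replicates, a cutoff set 3 SD above the mean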); settings: OD615, 24 h, at 10 µM, hits give high values
Summary of the method: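 Material: engineered DeaD yeast; Compound: one dose 10 µM, DMSO 0.25% final; Detection: absorbance (optical density) at 615 nm; Buffer or medium: permissive raffinose/galactose medium; Timing: 24 h exposure, 30 °C.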

[2] = Restrictive medium S. cerevisiae growth inhibition, OD615, pilot screen of yeast lifespan reduction project, restrictive growth control (AID 706;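 active = growth inhibition above a set limit, 3 SD over mean compound inhibition, in both replicates, cut at about 43% in these data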;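 note: modified DeaD lifespan yeast strain shifted to restrictive glucose medium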); settings: OD615, 48 h, at 10 µM, hits give high values
Summary of the method: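 Buffer or medium: restrictive glucose medium (CSMM-D); test system: modified S. cerevisiae; doses: single dose of 10 µM compound final, 0.25% DMSO; schedule: 48 h compound exposure at 30 °C; detection: absorbance (optical density) measured at 615 nm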

[3] = viability gain of MRP-1-high H69AR cells under doxorubicin, pilot screen, MRP-1 activator project, CellTiter-Glo, duplicate (AID 807;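 active = viability increase at or above a cutoff of the median across tested compounds plus 3 SD, cut at about 8.5% in these data, passing the limit was not always enough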;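 note: compound pretreatment 18-22 h then 72 h combined with doxorubicin; 0% = doxorubicin alone and 100% = vehicle without doxorubicin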); settings: H69AR viability with doxorubicin, CellTiter-Glo luminescence; at 10 µM; hits give high values
[4] = growth suppression of beta-catenin knockout HCT116, pilot screen, human colon tumor cells (AID 823;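 active = cell viability at or below a set limit in both duplicate runs, the limit being the all-compound median minus 4 SD, cut at about 23% in these data, passing the limit was not always enough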;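 note: 0% = wells killed by 20 µM Hyamine and 100% = untreated DMSO cell wells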); settings: CellTiter-Glo, 60 h, at 10 µM, hits give low values
[5] = growth suppression of PTEN-deleted HCT116, pilot screen, cell-based, HCT116 clonal line, CellTiter-Glo (AID 824;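 active = viability at or below 27.92% in each of two runs, the all-compound median minus 4 SD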;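 note: 0% = 20 µM Hyamine control and 100% = vehicle cell control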); settings: 60 h, at 10 µM, hits give low values
[6] = inhibitors of the yeast RAM network, pilot screen, dse1pr::URA3 reporter, 5-FOA selection (AID 869;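 active = inhibition over a set limit, the all-compound mean plus 3 SD, in both replicate runs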;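 note: 0% = DMSO wells with no growth and 100% = 10 µM 1-NA-PP1 with full growth; RAM network block rescues cells from 5-FOA so hits raise OD615 growth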); settings: S. cerevisiae dse1pr::URA3 5-FOA growth, OD615, 2 d; at 10 µM; hits give high values; strain carries analog-sensitive mutant Cbk1 kinase
[7] = RAM signaling pathway blockade in yeast – S. cerevisiae, Pdr1DBD-CYC8 efflux-inhibited sensitized strain, primary screen (AID 1298);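 note: 0% = DMSO untreated cells without growth and 100% = 10 µM 1-NA-PP1 full growth; higher means more yeast growth rescued from 5-FOA killing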; settings: S. cerevisiae cbk1-as DSE1-URA3 strain, 5-FOA growth OD615, 2 d; at 50 µM; hits give high values

Cc1cc(SCC(=O)c2ccccc2)n2nc(C)nc2n1
inactive: growth inhibition [1] -12.2% | growth inhibition [2] 0.305% | viability increase [3] -6.79% | viability [4] 89.8% | viability [5] 87% | inhibition [6] 2.91% | RAM network inhibition [7] 2.67%

CCOC(=O)CNC(=O)Cn1cnc2sc(C)c(S(=O)(=O)N3CCC(C)CC3)c2c1=O
inactive: growth inhibition [1] -5.06% | growth inhibition [2] -1.62% | viability increase [3] -2.55% | viability [4] 94% | viability [5] 93.6% | inhibition [6] 0.32% | RAM network inhibition [7] 4.1%

O=C1C(Cl)=C(N2CCOCC2)C(=O)N1c1ccccc1Cl
inactive: growth inhibition [1] -8.11% | growth inhibition [2] -4.76% | viability increase [3] -2.16% | viability [4] 99.2% | viability [5] 103% | inhibition [6] 0.045% | RAM network inhibition [7] 4.96%

CCCNC(=O)N1CCN(c2nc(C(C)C)c3c(c2C#N)CC(C)(C)OC3)CC1
inactive: growth inhibition [1] -12.9% | growth inhibition [2] -6.2% | viability increase [3] 2.34% | viability [4] 68.8% | viability [5] 61.5% | inhibition [6] 2.17% | RAM network inhibition [7] 8.42%

Cn1c(CNC(=O)C(C)(C)C)nc2ccccc21
inactive: growth inhibition [1] -11.4% | growth inhibition [2] -0.87% | viability increase [3] -3.97% | viability [4] 101% | viability [5] 93.1% | inhibition [6] 1.8% | RAM network inhibition [7] 2.73%

c1ccc(-c2cnnc(N3CCCCC3)n2)cc1
inactive: growth inhibition [1] -4.88% | growth inhibition [2] 8.84% | viability increase [3] -1.75% | viability [4] 102% | viability [5] 97.4% | inhibition [6] 0.13% | RAM network inhibition [7] 5.69%

Cc1nc2sc(C(c3ccco3)N3CCC(C)CC3)c(O)n2n1 (configuration not stated)
inactive: growth inhibition [1] -6.81% | growth inhibition [2] 1.09% | viability increase [3] -1.29% | viability [4] 102% | viability [5] 103% | inhibition [6] 0.77% | RAM network inhibition [7] 2.81%

Cc1cc(C)n(/N=C/c2cccc(O)c2)c(=O)c1C(N)=O
inactive: growth inhibition [1] -22.8% | growth inhibition [2] -22.5% | viability increase [3] 1.95% | viability [4] 99.7% | viability [5] 100% | inhibition [6] 0.485% | RAM network inhibition [7] 4.4%

OC(CNCc1ccco1)COc1ccccc1 (configuration not stated)
inactive: growth inhibition [1] -12.7% | growth inhibition [2] -10.2% | viability increase [3] 0.59% | viability [4] 100% | viability [5] 103% | inhibition [6] 1.44% | RAM network inhibition [7] 2.54%

CCOC(=O)CNC(=O)C(NC(=O)C1CCC(C)CC1)C(C)CC (configuration not stated)
inactive: growth inhibition [1] 0.975% | growth inhibition [2] -17.8% | viability increase [3] -1.73% | viability [4] 98.8% | viability [5] 98% | inhibition [6] 0.95% | RAM network inhibition [7] 0.93%

CCOc1ccc(CCNC(=O)c2nnc(Cc3ccc(F)cc3)o2)cc1OCC
inactive: growth inhibition [1] -5.33% | growth inhibition [2] 7.65% | viability increase [3] -2.55% | viability [4] 103% | viability [5] 95.2% | inhibition [6] 1.5% | RAM network inhibition [7] 5.06%

Cc1cccc(-n2ncc3c(N4CCOCC4)ncnc32)c1
inactive: growth inhibition [1] 6.08% | growth inhibition [2] 17.2% | viability increase [3] -0.68% | viability [4] 101% | viability [5] 90.5% | inhibition [6] 1.59% | RAM network inhibition [7] 0.06%

O=c1c2ccccc2c2ccccc2c(=O)n1CC1CCCO1 (configuration not stated)
inactive: growth inhibition [1] 2.77% | growth inhibition [2] 0.685% | viability increase [3] -2.2% | viability [4] 101% | viability [5] 89.6% | inhibition [6] 0.305% | RAM network inhibition [7] 12.7%

O=C1Nc2cc(Cl)cnc2N2CCCC12 (configuration not stated)
inactive: growth inhibition [1] -2.57% | growth inhibition [2] 8.33% | viability increase [3] -0.67% | viability [4] 97.7% | viability [5] 101% | inhibition [6] 0.905% | RAM network inhibition [7] 0%

Cn1c(NC(=O)c2ccccc2Br)cc(=O)n(C)c1=O
inactive: growth inhibition [1] -9.54% | growth inhibition [2] -19.3% | viability increase [3] -3.97% | viability [4] 105% | viability [5] 94.5% | inhibition [6] 1.15% | RAM network inhibition [7] 0.36%

COCCOC(=O)C1=C(C)NC(=O)NC1c1ccc(OC(=O)c2ccco2)c(OC)c1 (configuration not stated)
inactive: growth inhibition [1] 7.03% | growth inhibition [2] -14.5% | viability increase [3] -2.68% | viability [4] 97.8% | viability [5] 92.7% | inhibition [6] 2.5% | RAM network inhibition [7] 4.12%

CC(=O)c1cccc(NC(=O)c2c(F)c(F)c(F)c(F)c2F)c1
inactive: growth inhibition [1] -4.19% | growth inhibition [2] 6.79% | viability increase [3] -7.13% | viability [4] 95% | viability [5] 88.4% | inhibition [6] 1.01% | RAM network inhibition [7] -0.87%

CN1CCc2c(sc(NC(=O)c3ccc(S(=O)(=O)N4CCOCC4)cc3)c2C(N)=O)C1
inactive: growth inhibition [1] -5.07% | growth inhibition [2] -4.6% | viability increase [3] -0.65% | viability [4] 111% | viability [5] 103% | inhibition [6] -0.19% | RAM network inhibition [7] 7.28%

O=C(Nc1nccs1)c1ccc(Cl)s1
inactive: growth inhibition [1] -0.705% | growth inhibition [2] 4.79% | viability increase [3] 1.01% | viability [4] 96.3% | viability [5] 94.9% | inhibition [6] -0.025% | RAM network inhibition [7] -1.54%

CCC(C)NC(=O)C(Cc1ccccc1)n1cccc1 (configuration not stated)
inactive: growth inhibition [1] -9.66% | growth inhibition [2] -6.93% | viability increase [3] 0.42% | viability [4] 101% | viability [5] 88.4% | inhibition [6] -0.195% | RAM network inhibition [7] 3%

O=C(O)CC1C(=O)NCCN1CCCc1ccccc1 (configuration not stated)
inactive: growth inhibition [1] -11.4% | growth inhibition [2] -8.64% | viability increase [3] -0.23% | viability [4] 97.8% | viability [5] 97.9% | inhibition [6] 0.455% | RAM network inhibition [7] -1.48%

Cc1nnc(NC(=O)CSC2CCCCC2)s1
inactive: growth inhibition [1] 3.88% | growth inhibition [2] 17.7% | viability increase [3] -0.77% | viability [4] 105% | viability [5] 97.9% | inhibition [6] 1.1% | RAM network inhibition [7] 2.15%

O=C(c1cnn2c(C(F)(F)F)cc(-c3ccco3)nc12)N1CCCCCC1
inactive: growth inhibition [1] -14.5% | growth inhibition [2] -11.4% | viability increase [3] -4.15% | viability [4] 91.3% | viability [5] 91.5% | inhibition [6] 0.705% | RAM network inhibition [7] 1.5%

CCC(=O)Nc1nc2c(OC)ccc(C)c2s1
inactive: growth inhibition [1] -17.7% | growth inhibition [2] -14.1% | viability increase [3] -5.96% | viability [4] 96.4% | viability [5] 92.2% | inhibition [6] 0.225% | RAM network inhibition [7] 1.37%

O=C(NCCN1CCOCC1)c1ccc(CS(=O)(=O)c2c(Cl)cccc2Cl)o1
inactive: growth inhibition [1] -0.145% | growth inhibition [2] 5.92% | viability increase [3] -0.81% | viability [4] 110% | viability [5] 105% | inhibition [6] 0.74% | RAM network inhibition [7] 0.87%

CC1CCN(CC(O)COc2ccc(F)cc2)CC1 (configuration not stated)
inactive: growth inhibition [1] -19.2% | growth inhibition [2] -16.5% | viability increase [3] -0.7% | viability [4] 96.4% | viability [5] 99.5% | inhibition [6] 0.515% | RAM network inhibition [7] 2.56%

Cc1cc2n(c1)CCn1c(C)ccc1-2
inactive: growth inhibition [1] 18.4% | growth inhibition [2] 14.5% | viability increase [3] -2.98% | viability [4] 97.8% | viability [5] 96.9% | inhibition [6] 1.99% | RAM network inhibition [7] 2.57%

COc1ccccc1NC(=O)C1=C(C)NC(=O)NC1c1ccccc1F (configuration not stated)
inactive: growth inhibition [1] -7.88% | growth inhibition [2] -13.5% | viability increase [3] -0.75% | viability [4] 99.2% | viability [5] 107% | inhibition [6] 1.82% | RAM network inhibition [7] 2.41%

COC(=O)c1c(C)oc2ccc(OC(=O)c3cccs3)cc12
inactive: growth inhibition [1] 4.65% | growth inhibition [2] -15% | viability increase [3] 1.81% | viability [4] 96.3% | viability [5] 99.5% | inhibition [6] 0.81% | RAM network inhibition [7] 0.1%

O=C1C2C3c4ccccc4C(c4ccccc43)C2C(=O)N1Cc1ccco1 (configuration not stated)
inactive: growth inhibition [1] -2.21% | growth inhibition [2] 5.63% | viability increase [3] -3.21% | viability [4] 97% | viability [5] 93.4% | inhibition [6] 0% | RAM network inhibition [7] 4.51%

CCC(CO)Nc1ncnc2c1cnn2-c1ccc(OC)cc1 (configuration not stated)
inactive: growth inhibition [1] -7.48% | growth inhibition [2] -7.47% | viability increase [3] 0.37% | viability [4] 104% | viability [5] 101% | inhibition [6] 2.01% | RAM network inhibition [7] -1.98%

CCOC(=O)C1=C(C)N(C)C(C)=C(C(=O)OCC)C1c1ccccn1
inactive: growth inhibition [1] -13.2% | growth inhibition [2] -14.6% | viability increase [3] -0.35% | viability [4] 96.2% | viability [5] 91.6% | inhibition [6] 1.98% | RAM network inhibition [7] 0.62%

CCc1cc(C(=O)Cc2cnn(-c3ccccc3)c2)c(O)cc1O
inactive: growth inhibition [1] -6.31% | growth inhibition [2] -9.12% | viability increase [3] -2.95% | viability [4] 101% | viability [5] 99.1% | inhibition [6] 1.42% | RAM network inhibition [7] 3.54%

CC(=O)Nc1cc2c(cc1C(=O)c1ccccc1)OCCO2
inactive: growth inhibition [1] -3.76% | growth inhibition [2] 7.87% | viability increase [3] -0.99% | viability [4] 95.2% | viability [5] 92.9% | inhibition [6] 1.35% | RAM network inhibition [7] 0.89%

COc1ccc2c(c1)NC1(O)c3ccccc3C(=O)C21O (configuration not stated)
inactive: growth inhibition [1] -5.39% | growth inhibition [2] 4.5% | viability increase [3] -1.41% | viability [4] 99.3% | viability [5] 98.3% | inhibition [6] 1.53% | RAM network inhibition [7] 3.44%

O=C(C1CCCN(c2nnc(-n3cccc3)s2)C1)N1CCN(c2ccccc2)CC1 (configuration not stated)
inactive: growth inhibition [1] -4% | growth inhibition [2] -4.55% | viability increase [3] -1.11% | viability [4] 88.9% | viability [5] 86.5% | inhibition [6] 0.485% | RAM network inhibition [7] 1.12%
